Measured values: ChEMBL document CHEMBL1152328, “Alstiphyllanines A-D, indole alkaloids from Alstonia macrophylla” (J Nat Prod, 2009)
Converted amounts (≈) assume the structure as drawn.

Key:
Aorta = test: Vasodilation activity in Wistar rat endothelium-intact thoracic aortic ring assessed as inhibition of phenylepinephrine-induced contraction at 30 uM; format: functional; set-up: scale not given: the % may be the effect or the level left
HeLa = test: Cytotoxicity against human HeLa cells; format: cell-based
Plasmodium falciparum = test: Antiplasmodial activity against Plasmodium falciparum 3D7 infected human erythrocytes by Giemsa staining; format: functional, organism-based
Procedure, shortened: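 Human malaria parasites were kept in culture, and the test samples were made up as DMSO stock solutions before assay.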

Row | Structure (SMILES) | Activity (Aorta) [%] | IC50 (HeLa) [µg/mL] | IC50 (Plasmodium falciparum) [µg/mL]
1 | C/C=C1\C[N+]2([O-])[C@H]3C[C@@H]1[C@]1(C(=O)OC)[C@@H](OC(C)=O)[C@]4(C[C@@H]12)c1ccccc1N(C)[C@H]34 [ALSTIPHYLLANINE A] | 70 | > 25 | 6.85 (≈ 16.1 µM)
2 | C/C=C1/C[N+]2(C)[C@@H]3C[C@@]45c6cc(OC)ccc6N(C)[C@]4(O3)[C@@H]2C[C@@H]1[C@@]5(COC(=O)c1ccc(OC)c(OC)c1)C(=O)OC (some centres not stated) [ALSTIPHYLLANINE B] | 35 | > 25 | 0.34
3 | C/C=C1/C[N+]2(C)[C@@H]3C[C@@]45c6cc(OC)ccc6N(C)[C@]4(O3)[C@@H]2C[C@@H]1[C@@]5(COC(=O)c1cc(OC)c(OC)c(OC)c1)C(=O)OC (some centres not stated) [ALSTIPHYLLANINE C] | 40 | > 25 | 6.2
4 | C/C=C1/CN2[C@@H]3C[C@@]45c6cc(OC)ccc6N(C)[C@]4(O3)[C@@H]2C[C@@H]1[C@@]5(COC(=O)c1cc(OC)c(OC)c(OC)c1)C(=O)OC [ALSTIPHYLLANINE D] | 42 | > 25 | 2.75 (≈ 4.53 µM)
